According to ChEMBL document CHEMBL2380222, “Arylsulfonamide pyrimidines as VLA-4 antagonists” (Bioorg Med Chem Lett, 2013):

Experiments:
[1] = AUC in po dosed Sprague-Dawley rat; type: ADME, organism-based; conditions: plasma
[2] = Inhibition of VLA-4 (unknown origin) binding to VCAM-1 in human Jurkat TM cells after 30 mins by fibronectin mediated cell adhesion assay; type: cell-based
Procedure, shortened: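 Calcein-labelled Jurkat TM cells (10^5/well) in Hepes 20 mM, NaCl 140 mM, CaCl2 1 mM, MgCl2 1 mM, 0.3% BSA with activating anti-α4 TS2/16. Cells were preincubated 30 min on wet ice with anti-α5 (5 µg/ml) and a compound dose–response, then bound 35 min at 37 °C, 5% CO2 to human plasma fibronectin-coated wells. Wells were washed 3× and read by fluorescence to give IC50.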

[3] = Plasma concentration in po dosed Sprague-Dawley rat after 12 hrs; type: ADME, organism-based
[4] = AUC in iv dosed Sprague-Dawley rat; type: ADME, organism-based; conditions: plasma
[5] = Oral bioavailability in Sprague-Dawley rat; type: ADME, organism-based; conditions: in vivo
[6] = Plasma concentration in po dosed Sprague-Dawley rat after 6 hrs; type: ADME, organism-based

Compound | AUC [1] [ng·h/mL] | IC50 [2] [nM] | concentration at 12 h [3] [ng/mL] | AUC [4] [ng·h/mL] | bioavailability [5] [%] | concentration at 6 h [6] [ng/mL]
CCN(CC)c1ncc(N(CC)S(=O)(=O)c2ccc(F)cc2)c(N[C@@H](Cc2ccc(OC(=O)N3CCC3)cc2)C(=O)O)n1 | 6000 | 2 | 10 | 34000 | 16 | 
CCN(CC)c1ncc(N(C(C)C)S(=O)(=O)c2ccc(F)c(F)c2)c(N[C@@H](Cc2ccc(OC(=O)N(C)C)cc2)C(=O)O)n1 |  | 7 |  |  |  | 
CCN(CC)c1ncc(N(C)S(=O)(=O)c2ccc(F)cc2F)c(N[C@@H](Cc2ccc(OC(=O)N3CCCC3)cc2)C(=O)O)n1 | 16000 | 8 | 100 | 90000 | 17 | 
CCN(CC)c1ncc(N(CC)S(=O)(=O)c2ccc(F)c(F)c2)c(N[C@@H](Cc2ccc(OC(=O)N(C)C)cc2)C(=O)O)n1 | 4200 | 4 | 8 | 17000 | 24 | 
CCN(CC)c1ncc(N(C(C)C)S(=O)(=O)c2ccc(Cl)cc2)c(N[C@@H](Cc2ccc(OC(=O)N(C)C)cc2)C(=O)O)n1 |  | 4 |  |  |  | 
CN(C)C(=O)Oc1ccc(C[C@H](NC(=O)[C@H]2N(S(=O)(=O)c3cnn(C)c3)CSC2(C)C)C(=O)O)cc1 |  | 2 |  |  |  | 
CCN(CC)c1ncc(N(CC)S(=O)(=O)c2ccc(F)cc2)c(N[C@@H](Cc2ccc(OC(=O)N(C)C)cc2)C(=O)O)n1 | 14000 | 1 | 60 | 32000 | 44 | 
C#CCN(c1cnc(N(CC)CC)nc1N[C@@H](Cc1ccc(OC(=O)N2CCCC2)cc1)C(=O)O)S(=O)(=O)c1ccc(F)cc1F | 42000 | 13 | 120 | 126000 | 33 | 
CCN(CC)c1ncc(N(C)S(=O)(=O)c2ccc(C)cc2)c(N[C@@H](Cc2ccc(OC(=O)N(C)C)cc2)C(=O)O)n1 | 6000 | 2 |  | 41000 | 15 | 100
Cc1ccc(S(=O)(=O)N(C)c2cncnc2N[C@@H](Cc2ccc(OC(=O)N(C)C)cc2)C(=O)O)cc1 |  | 2 |  |  |  | 
